Screens (PubChem)
Sampled rows, rich in hits. Any-hit rate of the full collection: about 2.9%.
SENP8 block-1: SENP8 protease inhibitors, primary screen, biochemical, luminescence. Sentrin-specific protease 8 (Homo sapiens), Q96LD8. purified SENP8, Z-RLRGG-aminoluciferin cleavage. inhibition, % at 10 µM. actives 1.2% (n = 330,000). AID 2540, 2010; in the data active = inhibition above about 50%
SENP1 FRET inh: human SENP1 catalytic domain inhibitors, primary screen, biochemical, FRET, uHTS | recombinant SENP1 catalytic domain, CyPet-SUMO1-YPet FRET cleavage | inhibition, % at 10 µM | actives 0.21% (n = 360,000) | AID 624204, 2012;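 active = inhibition at least 30% at 10 µM, raw YFP signal under a set limit, fluorescence ratio 0.5 to 1.5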;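 note: 0% = enzyme with DMSO and 100% = no enzyme wells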
Target sequence (Q9P0U3 419-644 limits assumed): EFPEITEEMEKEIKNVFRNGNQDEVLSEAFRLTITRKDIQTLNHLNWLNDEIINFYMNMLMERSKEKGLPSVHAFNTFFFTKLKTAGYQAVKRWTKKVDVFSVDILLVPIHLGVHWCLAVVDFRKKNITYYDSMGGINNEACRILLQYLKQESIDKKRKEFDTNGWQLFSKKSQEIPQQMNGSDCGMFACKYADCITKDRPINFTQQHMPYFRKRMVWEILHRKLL
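Test system: recombinant human SENP1 catalytic domain, His6-tagged / Medium: pH 8 Tris buffer with EDTA, NaCl, BME, BSA, NP40, catalase / Also added: SUMO1 FRET substrate flanked by Cypet and Ypet, 25 nM / Times: 50 min reaction at room temperature / Signal: FRET, CFP and YFP emission / Control set: no-enzyme low control and enzyme-plus-DMSO high control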
HSP90 inh: HSP90 inhibitors, primary screen, cell lysate, luminescence; AID 1789, 2009; Rabbit reticulocyte lysate, luciferase refolding luminescence, 3 h; inhibition, % at 5.6 µM; actives 0.91% (n = 290,000); Heat shock protein HSP 90 (rabbit reticulocyte lysate; luciferase refolding);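 active = inhibition above the screen-wide mean plus 3 SD, computed separately per campaign, cut at about 16% in these data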;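 note: 0% = DMSO wells and 100% = 60 µM geldanamycin wells; inhibitors lower the luminescence because luciferase stays unfolded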
SENP6 inh: SENP6 protease inhibitors, primary screen, biochemical, luminescence, uHTS; actives 1.8% (n = 330,000); Sentrin-specific protease 6 (Homo sapiens), Q9GZR1; Recombinant SENP6 catalytic domain, aminoluciferin luminescence; inhibition, % at 10 µM;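 active = inhibition above about 50% at the single tested dose, limit read from the data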;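 note: plate controls were DMSO wells with enzyme for no effect and DMSO wells lacking enzyme for full effect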
Target sequence (Q9GZR1 628-1112 limits assumed): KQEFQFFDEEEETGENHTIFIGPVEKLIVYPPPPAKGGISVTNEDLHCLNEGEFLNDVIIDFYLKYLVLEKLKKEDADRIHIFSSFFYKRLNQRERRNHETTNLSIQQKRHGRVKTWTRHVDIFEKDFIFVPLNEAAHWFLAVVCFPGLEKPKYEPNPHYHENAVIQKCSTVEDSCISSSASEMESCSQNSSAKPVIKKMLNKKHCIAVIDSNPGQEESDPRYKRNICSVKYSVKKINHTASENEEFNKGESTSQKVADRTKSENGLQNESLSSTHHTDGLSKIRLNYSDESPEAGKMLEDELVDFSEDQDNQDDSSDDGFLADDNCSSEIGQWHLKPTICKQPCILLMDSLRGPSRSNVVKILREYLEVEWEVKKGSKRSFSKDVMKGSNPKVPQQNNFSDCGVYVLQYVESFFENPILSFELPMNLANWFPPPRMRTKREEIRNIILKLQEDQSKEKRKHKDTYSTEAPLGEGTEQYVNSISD
SENP7 inh: SENP7 protease inhibitors, primary screen, biochemical, luminescence, uHTS; Sentrin-specific protease 7 (Homo sapiens), Q9BQF6; recombinant SENP7, Z-RLRGG-aminoluciferin luminescence, 40 min; inhibition, % at 5 µM; actives 1.5% (n = 330,000); AID 434973, 2010;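 active = inhibition above about 50% at the single test dose, limit read from the data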;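 note: plate controls were DMSO with enzyme for no effect and no enzyme buffer wells for full effect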
SENP8 block-2: human SENP8 protease inhibitors, primary screen, biochemical, fluorescence, Nedd8 protein substrate, uHTS; recombinant SENP8; inhibition, % at 20 µM; actives 0.64% (n = 360,000); AID 602440, 2012; in the data active = inhibition mostly above about 40%, no sharp cut-off; inactive = mostly below about 27%
SENP8 conf: SENP8 protease inhibitors, retest, confirmation, biochemical, luminescence, single concentration | shares compounds with SENP7 inh | Recombinant SENP8, Z-RLRGG-aminoluciferin luminescence, 60 min | inhibition, % at 12.5 µM | actives 40% (n = 6,200) | AID 488912, 2010;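 active = mean inhibition across replicates above about 50%, limit read from the data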
SENP6 conf: SENP6 protease inhibitors, confirmation, biochemical, luminescence, single concentration | shares compounds with SENP7 inh | recombinant SENP6, Z-RLRGG-aminoluciferin luminescence | inhibition, % at 12.5 µM | actives 58% (n = 6,200)
SENP7 confirm: SENP7 protease inhibitors, retest, confirmation, biochemical, luminescence, single concentration; shares compounds with SENP7 inh; recombinant SENP7, Z-RLRGG-aminoluciferin luminescence, 40 min; inhibition, % at 12.5 µM; actives 69% (n = 6,200)
Casp3 select: caspase-3 protease inhibitors, confirmation, selectivity assay for SENP inhibitor project, biochemical, single concentration; shares compounds with SENP7 inh; purified caspase-3, Z-DEVD-aminoluciferin luminescence, 60 min; inhibition, % at 12.5 µM; actives 60% (n = 6,200);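 active = mean inhibition above about 50%, limit read from the data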;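 note: plate controls were enzyme with DMSO for no effect and wells without caspase-3 for full effect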
Luc interf: interferes with luciferase luminescence in SENP counter-screen; shares compounds with SENP7 inh; Pre-incubated SENP8/Z-RLRGG-aminoluciferin, luciferase luminescence interference; inhibition, % at 12.5 µM; actives 39% (n = 6,200); AID 488919;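 active = mean inhibition above about 50% when retested at one dose, limit read from the data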;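 note: plate controls were DMSO wells with completed reaction for no effect and substrate without enzyme for full effect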
Active calls of the source: *; nt = no result shown.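 Rule for the calls, unless noted: active = mean inhibition above about 50% in the one-dose retest (limit read from the data); inactive = the rest.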

SMILES | SENP8 block-1 | SENP1 FRET inh | HSP90 inh | SENP6 inh | SENP7 inh | SENP8 block-2 | SENP8 conf | SENP6 conf | SENP7 confirm | Casp3 select | Luc interf
CCc1ccc(C(=O)/C=C2\Sc3ccccc3NC2=O)cc1 | 32 | 3 | 5 | 70* | 2 | 15 | 69* | 68* | 88* | 61* | 14
COc1cccc(CNc2ccc(Br)cn2)c1O | 7 | 1 | 8 | 32 | 16 | 19 | nt | nt | nt | nt | nt
C/C(=N/N=C/c1ccccc1O)c1ccccc1O | 55* | 18 | -1 | 60* | 86* | 17 | 19 | 30 | 30 | 26 | 10
COC(=O)c1sc(-c2ccc(Cl)cc2)cc1N | 63* | -6 | 1 | 81* | 68* | -305 | 54* | 69* | 91* | 44 | 15
CC1C(c2ccccc2)N(C)C(c2ccccc2)C(C)C1(O)C#Cc1ccccc1 (stereo not given) | -3 | 1 | -4 | -5 | -4 | 13 | nt | nt | nt | nt | nt
CNC(=O)COC(=O)/C=C/c1nc2ccccc2s1 | -9 | 2 | -1 | -17 | -8 | 1 | nt | nt | nt | nt | nt
Cc1c(C)n(CCc2ccccc2)c2ncnc(NCCCO)c12 | -4 | 2 | -3 | -28 | -7 | 12 | nt | nt | nt | nt | nt
CCOC(=O)c1ccc(N=C2SC(C(=O)Nc3ccc(C(=O)O)cc3)CC(=O)N2Cc2cccs2)cc1 (stereo not given) | 9 | 2 | -1 | -5 | -6 | 7 | nt | nt | nt | nt | nt
O=C(CNC(=O)N1CC(=O)Nc2ccccc21)Nc1ccc(Cl)cc1Cl | nt | 1 | nt | nt | nt | 11 | nt | nt | nt | nt | nt
COc1ccc(/C=N/Nc2nccnc2Cl)c(OC)c1 | 91* | -28 | 2 | 93* | 98* | -161 | 96* | 97* | 103* | 98* | 95*
CN(C(=O)COC(=O)c1cccnc1Nc1ccccc1F)C1CCS(=O)(=O)C1 (stereo not given) | 23 | 3 | 3 | 58* | 56* | -20 | 37 | 37 | 74* | 75* | 53*
O=C(/C=C\c1ccccc1)Nc1nccs1 | 61* | 4 | 4 | 83* | 88* | 5 | 59* | 61* | 95* | 88* | 19
COc1cc(C=C2C(=O)c3ccccc3C2=O)ccc1O | 93* | 3 | 9 | -10 | 94* | 18 | 13 | 91* | 97* | 80* | 61*
Cc1[nH]n(C(N)=S)c(=O)c1N=Nc1cccc(C(F)(F)F)c1 | 81* | 3 | 7 | 79* | 38 | 25 | -6 | 1 | 8 | 5 | 1
O=C(Nc1cc2nn(-c3ccccc3)nc2cc1Cl)c1ccco1 | -4 | -15 | -2 | 11 | 8 | -480 | nt | nt | nt | nt | nt
O=C(c1cc(-c2ccc(O)cc2)on1)N1CCCC1 | 14 | 7 | 12 | 39 | 7 | 10 | nt | nt | nt | nt | nt
Cc1cccc2cc(/C=N/NC(=O)c3ccncc3)c(Cl)nc12 | -1 | 1 | -3 | 4 | -4 | 4 | nt | nt | nt | nt | nt
O=C(O)c1nccnc1C(=O)Nc1ccc(Cl)cn1 | 11 | 1 | -1 | 97* | 2 | 11 | -9 | -7 | -6 | 6 | 5
N/C(=N\OC(=O)/C=C/c1ccc(Br)cc1)c1ccccn1 | 0 | 2 | 10 | 57* | 53* | 10 | 13 | 11 | 33 | 45 | 22
Cc1ccc2[nH]c3c(c2c1)CN(C(=O)CN1CCCc2ccccc21)CC3 | 36 | -21 | 10 | 95* | 34 | -14 | -9 | -6 | -7 | 2 | 1
Cc1cc2c(ncn2Cc2ccccc2)c(N)c1C | -2 | 3 | 2 | 3 | 5 | -1 | nt | nt | nt | nt | nt
Cn1c(=NC(=O)c2ccco2)sc2ccccc21 | 46 | -1 | 10 | 67* | 52* | -387 | 54* | 56* | 84* | 79* | 27
CCCC(C)NC(=O)COC(=O)c1cccc(NS(C)(=O)=O)c1 (stereo not given) | -1 | 2 | 0 | -14 | 2 | 9 | nt | nt | nt | nt | nt
Cn1c(-c2ccc(Br)o2)nc2ccccc21 | 95* | -4 | -1 | 97* | 99* | 4 | 0 | 98* | 103* | 98* | 95*
N#CCSc1nc2ccccc2o1 | -2 | 3 | -2 | -17 | 8 | 7 | nt | nt | nt | nt | nt
SMILES | SENP8 block-1 | SENP1 FRET inh | HSP90 inh | SENP6 inh | SENP7 inh | SENP8 block-2 | SENP8 conf | SENP6 conf | SENP7 confirm | Casp3 select | Luc interf
O=C(Nc1ccc(OC(F)(F)F)cc1)Nc1cccc([N+](=O)[O-])c1 | 28 | 3 | 1 | 56* | 24 | 14 | 8 | 26 | 72* | 6 | 0
Cc1ccc(C(=O)Cc2ccccc2)cc1 | nt | 1 | nt | nt | nt | 12 | nt | nt | nt | nt | nt
Cc1ccccc1-c1nnc(-c2ccc(Br)cc2)o1 | 33 | 1 | -5 | 75* | 67* | 2 | 14 | 13 | 22 | 30 | 7
CC1CCN(C2=C(NS(=O)(=O)c3ccccc3)C(=O)c3ccccc3C2=O)CC1 | 17 | -1 | -1 | 49 | 17 | 33 | nt | nt | nt | nt | nt
CCc1sc(C(=O)N2CCc3ccccc32)cc1C | 93* | 2 | 2 | 96* | 97* | 8 | 96* | 97* | 102* | 95* | 86*
CCC(=O)Nc1cccc(NC(=O)c2cc3ccccc3o2)c1 | 54* | 2 | -4 | 67* | 74* | 22 | 74* | 67* | 88* | 74* | 70*
Cc1ccc(N/C=C/C(=O)c2cccs2)cc1C | 85* | -24 | 1 | 88* | 83* | -143 | 91* | 92* | 100* | 84* | 85*
